pIC50: −log10 of the molar value.
Legend:
[1] = biological target: T1, Dual specificity protein phosphatase 6 (Rattus norvegicus, UniProt Q64346); experiment: Inhibition of histidine-tagged rat recombinant MKP3 catalytic domain expressed in Escherichia coli BL21(DE3)
T1 sequence (Q64346 whole entry): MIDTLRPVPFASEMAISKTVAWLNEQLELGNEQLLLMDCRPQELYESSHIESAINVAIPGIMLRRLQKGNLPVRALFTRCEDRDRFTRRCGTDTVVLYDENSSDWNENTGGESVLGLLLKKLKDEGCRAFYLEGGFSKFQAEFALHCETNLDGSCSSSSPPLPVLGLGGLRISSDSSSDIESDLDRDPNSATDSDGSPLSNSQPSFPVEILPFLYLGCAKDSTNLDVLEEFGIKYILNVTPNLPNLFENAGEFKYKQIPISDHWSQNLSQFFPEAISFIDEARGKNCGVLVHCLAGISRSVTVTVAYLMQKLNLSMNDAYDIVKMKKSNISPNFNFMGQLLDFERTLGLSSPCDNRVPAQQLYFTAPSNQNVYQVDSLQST
Procedure, shortened: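 Recombinant MKP-3 was expressed from a bacterial plasmid. Phosphatase activity was read from O-methyl fluorescein phosphate hydrolysis in a 25 μL final mixture, incubated 20 or 60 min at ambient temperature. Product fluorescence was read at excitation 485 nm and emission 530 nm. IC50 came from at least six inhibitor concentrations.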

[2] = biological target: T2, Dual specificity protein phosphatase 1 (Mus musculus, UniProt P28563); experiment: Inhibition of histidine-tagged mouse MKP1 catalytic domain expressed in […]
T2 sequence (P28563 whole entry): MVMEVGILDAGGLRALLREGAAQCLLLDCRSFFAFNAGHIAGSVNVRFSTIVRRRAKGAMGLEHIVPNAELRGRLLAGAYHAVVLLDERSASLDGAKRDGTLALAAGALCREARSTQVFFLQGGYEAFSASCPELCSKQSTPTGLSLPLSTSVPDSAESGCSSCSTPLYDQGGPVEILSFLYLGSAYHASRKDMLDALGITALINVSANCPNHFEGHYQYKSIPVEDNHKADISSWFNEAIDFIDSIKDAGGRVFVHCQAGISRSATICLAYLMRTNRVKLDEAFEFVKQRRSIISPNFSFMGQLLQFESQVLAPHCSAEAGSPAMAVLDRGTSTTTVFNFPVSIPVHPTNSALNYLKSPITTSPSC

[3] = biological target: T3, M-phase inducer phosphatase 2 (Homo sapiens, UniProt P30305); experiment: Inhibition of histidine-tagged human recombinant Cdc25B catalytic domain expressed in Escherichia coli
T3 sequence (P30305 whole entry): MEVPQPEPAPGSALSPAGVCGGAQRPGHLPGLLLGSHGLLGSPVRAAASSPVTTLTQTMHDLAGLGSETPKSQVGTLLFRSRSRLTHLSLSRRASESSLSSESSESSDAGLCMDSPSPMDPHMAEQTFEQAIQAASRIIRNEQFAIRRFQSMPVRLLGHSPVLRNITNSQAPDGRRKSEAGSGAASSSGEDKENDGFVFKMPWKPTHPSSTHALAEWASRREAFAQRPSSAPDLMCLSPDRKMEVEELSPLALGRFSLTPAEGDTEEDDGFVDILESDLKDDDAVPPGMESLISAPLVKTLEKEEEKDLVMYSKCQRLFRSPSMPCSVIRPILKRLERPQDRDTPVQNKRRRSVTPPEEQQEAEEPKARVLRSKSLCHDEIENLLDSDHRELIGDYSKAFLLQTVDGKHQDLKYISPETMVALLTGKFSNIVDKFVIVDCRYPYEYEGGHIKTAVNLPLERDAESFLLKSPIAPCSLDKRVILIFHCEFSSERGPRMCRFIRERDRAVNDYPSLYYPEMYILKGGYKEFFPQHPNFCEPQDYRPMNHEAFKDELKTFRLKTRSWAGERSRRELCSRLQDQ

Measured: pIC50

Cc1c(NCC=O)c(O)c2ccccc2c1O [2-(2-hydroxyethylamino)-3-methylnaphthalene-1,4-dione]
< 4.30: all assays above

O=CCNc1cc(O)c2ccccc2c1O [2-(2-hydroxyethylamino)naphthalene-1,4-dione]
< 4.30: all assays above

From BindingDB's records for doi:10.1016/j.bmc.2008.10.090 (Virginia Polytechnic Institute and State University, 2009)
